Activity calls are given as the source filed them. The calls are words filed in the database; no cut-off is given here.
Columns and labels:
HCT-116 [1] = assay: Growth inhibition of human HCT116 cells after 24 hrs by ELISA; assay type: functional; settings: HCT-116, 24 h
NCI-H23 = assay: Growth inhibition of human NCI-H23 cells after 24 hrs by ELISA; assay type: functional; settings: NCI-H23, 24 h
SK-OV-3 = assay: Growth inhibition of human SKOV3 cells after 24 hrs by ELISA; assay type: functional; settings: SK-OV-3, 24 h
A549 = assay: Growth inhibition of human A549 cells after 24 hrs by ELISA; assay type: functional; settings: A549, 24 h
[2] = Growth inhibition of human […] cells after 24 hrs by ELISA; assay type: functional
SW-620 [3] = assay: Antitumor activity against human SW620 cells in nude mouse assessed as tumor volume on day 5 at 50 mg/kg, […]; assay type: functional; settings: route intraperitoneal
SW-620 [4] = assay: Antitumor activity against human SW620 cells in nude mouse assessed as tumor volume on day 7 at 50 mg/kg, […]; assay type: functional; settings: route intraperitoneal
SW-620 [5] = assay: Antitumor activity against human SW620 cells in nude mouse assessed as tumor volume on day 9 at 50 mg/kg, […]; assay type: functional; settings: route intraperitoneal
SW-620 [6] = assay: Antitumor activity against human SW620 cells in nude mouse assessed as tumor volume on day 12 at 50 mg/kg, […]; assay type: functional; settings: route intraperitoneal
SW-620 [7] = assay: Antitumor activity against human SW620 cells in nude mouse assessed as tumor volume on day 14 at 50 mg/kg, ip for 20 days; assay type: organism-based; design: dose 50 mg/kg, route intraperitoneal; settings: in vivo
In short: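 SW620 human colon adenocarcinoma cells (3 × 10⁷ cells/mL) implanted subcutaneously in right flank of nude mice on day 0. Compound in 0.5% Tween 80 given ip at 50 mg/kg per day; vehicle control and doxifluridine 50 mg/kg reference; 8 mice per group. Tumor volume estimated as length × width × height/2; mice sacrificed on day 14.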

HCT-116 [8] = assay: Cell cycle arrest in human HCT116 cells assessed as accumulation at subG1 phase at 20 uM after 24 hrs by flow cytometry; assay type: functional
In short: (§1)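 After treatment, cells harvested at 24 h, trypsinized, washed with PBS, fixed overnight in ice-cold 70% EtOH, then treated with RNase A 100 µg/mL at 37 °C for 30 min. Stained with propidium iodide (final 50 µg/mL). DNA content of 20,000 fixed cells read by flow cytometry (FACScalibur); phase distribution from cell cycle modelling.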

HCT-116 [9] = assay: Cell cycle arrest in human HCT116 cells assessed as accumulation at subG1 phase at 30 uM after 24 hrs by flow cytometry; assay type: functional; in short: as §1
HCT-116 [10] = assay: Cell cycle arrest in human HCT116 cells assessed as accumulation at subG1 phase at 40 uM after 24 hrs by flow cytometry; assay type: functional; in short: as §1
HCT-116 [11] = assay: Cell cycle arrest in human HCT116 cells assessed as accumulation at G0/G1 phase at 20 uM after 24 hrs by flow cytometry; assay type: functional; in short: as §1
HCT-116 [12] = assay: Cell cycle arrest in human HCT116 cells assessed as accumulation at G0/G1 phase at 30 uM after 24 hrs by flow cytometry; assay type: functional; in short: as §1
HCT-116 [13] = assay: Cell cycle arrest in human HCT116 cells assessed as accumulation at G0/G1 phase at 40 uM after 24 hrs by flow cytometry; assay type: functional; in short: as §1
HCT-116 [14] = assay: Cell cycle arrest in human HCT116 cells assessed as accumulation at S phase at 20 uM after 24 hrs by flow cytometry; assay type: functional; in short: as §1
HCT-116 [15] = assay: Cell cycle arrest in human HCT116 cells assessed as accumulation at S phase at 30 uM after 24 hrs by flow cytometry; assay type: functional; in short: as §1
HCT-116 [16] = assay: Cell cycle arrest in human HCT116 cells assessed as accumulation at S phase at 40 uM after 24 hrs by flow cytometry; assay type: functional; in short: as §1
HCT-116 [17] = assay: Cell cycle arrest in human HCT116 cells assessed as accumulation at G2/M phase at 20 uM after 24 hrs by flow cytometry; assay type: functional; in short: as §1
HCT-116 [18] = assay: Cell cycle arrest in human HCT116 cells assessed as accumulation at G2/M phase at 30 uM after 24 hrs by flow cytometry; assay type: functional; in short: as §1
HCT-116 [19] = assay: Cell cycle arrest in human HCT116 cells assessed as accumulation at G2/M phase at 40 uM after 24 hrs by flow cytometry; assay type: functional; in short: as §1
SW-620 [20] = assay: Cell cycle arrest in human SW620 cells assessed as accumulation at subG1 phase at 20 uM after 24 hrs by flow cytometry; assay type: functional; in short: as §1
SW-620 [21] = assay: Cell cycle arrest in human SW620 cells assessed as accumulation at subG1 phase at 30 uM after 24 hrs by flow cytometry; assay type: functional; in short: as §1
SW-620 [22] = assay: Cell cycle arrest in human SW620 cells assessed as accumulation at subG1 phase at 40 uM after 24 hrs by flow cytometry; assay type: functional; in short: as §1
SW-620 [23] = assay: Cell cycle arrest in human SW620 cells assessed as accumulation at G0/G1 phase at 20 uM after 24 hrs by flow cytometry; assay type: functional; in short: as §1
SW-620 [24] = assay: Cell cycle arrest in human SW620 cells assessed as accumulation at G0/G1 phase at 30 uM after 24 hrs by flow cytometry; assay type: functional; in short: as §1
SW-620 [25] = assay: Cell cycle arrest in human SW620 cells assessed as accumulation at G0/G1 phase at 40 uM after 24 hrs by flow cytometry; assay type: functional; in short: as §1
SW-620 [26] = assay: Cell cycle arrest in human SW620 cells assessed as accumulation at S phase at 20 uM after 24 hrs by flow cytometry; assay type: functional; in short: as §1
SW-620 [27] = assay: Cell cycle arrest in human SW620 cells assessed as accumulation at S phase at 30 uM after 24 hrs by flow cytometry; assay type: functional; in short: as §1
SW-620 [28] = assay: Cell cycle arrest in human SW620 cells assessed as accumulation at S phase at 40 uM after 24 hrs by flow cytometry; assay type: functional; in short: as §1
SW-620 [29] = assay: Cell cycle arrest in human SW620 cells assessed as accumulation at G2/M phase at 20 uM after 24 hrs by flow cytometry; assay type: functional; in short: as §1
SW-620 [30] = assay: Cell cycle arrest in human SW620 cells assessed as accumulation at G2/M phase at 30 uM after 24 hrs by flow cytometry; assay type: functional; in short: as §1
SW-620 [31] = assay: Cell cycle arrest in human SW620 cells assessed as accumulation at G2/M phase at 40 uM after 24 hrs by flow cytometry; assay type: functional; in short: as §1
HCT-116 [32] = assay: Induction of PARP cleavage in human HCT116 cells at 20 uM after 24 hrs; assay type: functional, cell-based
In short: (§2)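 HCT116 cells treated for 24 h, lysed in RIPA buffer; 40 µg lysate resolved by 15% SDS–PAGE, blotted to PVDF, blocked in 5% milk/TBS-T. Primary antibodies 2 h at room temperature, HRP goat anti-rabbit secondary, chemiluminescent detection on X-ray film for PARP and caspase-3 cleavage.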

HCT-116 [33] = assay: Induction of caspase 3 cleavage in human HCT116 cells at 20 uM after 24 hrs; assay type: functional, cell-based; in short: as §2
[34] = system: SW620 (human colon adenocarcinoma); assay: Induction of apoptosis in human SW620 cells at 30 uM after 24 hrs

## O=C(/C=C/c1ccccc1OC(=O)c1ccccc1)NOC(=O)c1ccccc1
HCT-116 [1]
  GI50: 13.6 µM
NCI-H23
  GI50: 18.2 µM
SK-OV-3
  GI50: 12.9 µM
A549
  GI50: 8.8 µM
[2]
  GI50: 3.2 µM

## CN1CCN(C(=O)ONC(=O)/C=C/c2ccccc2OC(=O)c2ccccc2)CC1
HCT-116 [1]
  GI50: 40.4 µM
NCI-H23
  GI50: 45.2 µM
SK-OV-3
  GI50: > 100 µM
A549
  GI50: > 100 µM
[2]
  GI50: 89.3 µM

## CO/N=C/C=C/c1ccccc1OC(=O)c1ccccc1
HCT-116 [1]
  GI50: > 100 µM
NCI-H23
  GI50: > 100 µM
SK-OV-3
  GI50: > 100 µM
A549
  GI50: > 100 µM
[2]
  GI50: > 100 µM

## COc1ccccc1/C=C/C(=O)NO
HCT-116 [1]
  GI50: 15.3 µM
NCI-H23
  GI50: 26.9 µM
SK-OV-3
  GI50: 48.8 µM
A549
  GI50: 53.5 µM
[2]
  GI50: 16.8 µM

## O=C(/C=C/c1ccccc1OC(=O)c1ccccc1)NO
HCT-116 [1]
  GI50: 11.2 µM
NCI-H23
  GI50: 17.5 µM
SK-OV-3
  GI50: 35.3 µM
A549
  GI50: 44.9 µM
[2]
  GI50: 20.2 µM

## CC(=O)ONC(=O)/C=C/c1ccccc1OC(=O)c1ccccc1
HCT-116 [1]
  GI50: 21.3 µM
NCI-H23
  GI50: 26.3 µM
SK-OV-3
  GI50: 16.8 µM
A549
  GI50: 30.2 µM
[2]
  GI50: 18.6 µM

## O=C(Cl)/C=C/c1ccccc1OC(=O)c1ccccc1
HCT-116 [1]
  GI50: > 100 µM
NCI-H23
  GI50: > 100 µM
SK-OV-3
  GI50: > 100 µM
A549
  GI50: > 100 µM
[2]
  GI50: > 100 µM

## C[C@H]1O[C@@H](n2cc(F)c(=O)[nH]c2=O)[C@H](O)[C@@H]1O [DOXIFLURIDINE]
SW-620 [3]
  Activity: 3.8 mm3
SW-620 [4]
  Activity: 15 mm3
SW-620 [5]
  Activity: 41.4 mm3
SW-620 [6]
  Activity: 77.9 mm3
SW-620 [7]
  Activity: 120.7 mm3

## O=C(/C=C/c1ccccc1OC(=O)c1ccccc1)NOC(=O)N1CCOCC1
HCT-116 [1]
  GI50: 12.5 µM
NCI-H23
  GI50: 12.9 µM
SK-OV-3
  GI50: 12.7 µM
A549
  GI50: 25.2 µM
[2]
  GI50: 5.8 µM
HCT-116 [8]
  Activity: 32.36%
HCT-116 [9]
  Activity: 39.14%
HCT-116 [10]
  Activity: 36.83%
HCT-116 [11]
  Activity: 42.72%
HCT-116 [12]
  Activity: 41.4%
HCT-116 [13]
  Activity: 31.06%
HCT-116 [14]
  Activity: 22.05%
HCT-116 [15]
  Activity: 20.39%
HCT-116 [16]
  Activity: 26.88%
HCT-116 [17]
  Activity: 35.23%
HCT-116 [18]
  Activity: 38.22%
HCT-116 [19]
  Activity: 42.06%
SW-620 [20]
  Activity: 3.03%
SW-620 [21]
  Activity: 3.5%
SW-620 [22]
  Activity: 12.7%
SW-620 [23]
  Activity: 48.88%
SW-620 [24]
  Activity: 46.46%
SW-620 [25]
  Activity: 33.34%
SW-620 [26]
  Activity: 27.79%
SW-620 [27]
  Activity: 26.12%
SW-620 [28]
  Activity: 26.52%
SW-620 [29]
  Activity: 22.33%
SW-620 [30]
  Activity: 26.41%
SW-620 [31]
  Activity: 40.14%
HCT-116 [32]
  Activity: Active
HCT-116 [33]
  Activity: Active
SW-620 [3]
  Activity: 1.4 mm3
SW-620 [4]
  Activity: 4.3 mm3
SW-620 [5]
  Activity: 17.3 mm3
SW-620 [6]
  Activity: 45 mm3
SW-620 [7]
  Activity: 89 mm3
[34]
  Activity: Active

## O=C(/C=C/c1ccccc1O)NO
HCT-116 [1]
  GI50: 16.8 µM
NCI-H23
  GI50: 27.8 µM
SK-OV-3
  GI50: 50.4 µM
A549
  GI50: 55.2 µM
[2]
  GI50: 49.8 µM

## CN1CCN(C(=O)/C=C/c2ccccc2OC(=O)c2ccccc2)CC1
HCT-116 [1]
  GI50: > 100 µM
NCI-H23
  GI50: > 100 µM
SK-OV-3
  GI50: > 100 µM
A549
  GI50: > 100 µM
[2]
  GI50: > 100 µM
